ChEMBL document CHEMBL1153570, “Synthesis and antitubercular screening of imidazole derivatives” (2009)
In brackets after ≈: the same amount, converted by molar mass.

Tests used:
Assay type in all cases: functional
[1] = system: Mycobacterium tuberculosis; test: Antimycobacterial activity against Mycobacterium tuberculosis H37Rv by agar microdilution assay
Procedure, shortened: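 H37Rv from L–J medium suspended in 0.85% saline with 0.05% Tween-80. Twofold compound dilutions in OADC-supplemented 7H10 agar slants, preincubated 24 h at 37 °C, then streaked with 5 × 10⁴ bacilli per tube. Incubated at 37 °C and growth read after 30 days against drug-free controls. MIC taken as the concentration giving complete inhibition of colonies.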

[2] = system: Mycobacterium tuberculosis; test: Antimycobacterial activity against Mycobacterium tuberculosis H37Ra after 5 days by microplate alamar blue assay; settings: 120 h
Procedure, shortened: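 Log-phase M. tuberculosis H37Ra diluted to final OD550 0.05 in Sauton's medium. Compounds in DMSO, twofold dilutions from […]. Incubated at 37 °C/5% CO2 for 5 days, alamar blue added on day 5, incubated overnight. Fluorescence read-out.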

[3] = system: Mycobacterium tuberculosis; test: Antitubercular activity against Mycobacterium tuberculosis H37Rv after 5 to 8 days by BACTEC radiometric assay
Procedure, shortened: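 H37Rv from L–J slants homogenized with glass beads and adjusted to McFarland 1. Primary inoculum grown in BACTEC 12B vial to GI 500–700, then 0.1 ml added to 4 ml 12B broth containing compound. A 1:100-inoculum control vial was included. Incubated at 37 °C with daily GI readings; read one more day after the 1:100 control reached GI 30.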

Row | Structure (SMILES) | MIC [1] | MIC [2] | MIC [3]
1 | c1ccc(Cn2cnc3ccccc32)cc1 | > 12.5 µg/mL | > 12.5 µg/mL | –
2 | Clc1ccc(Cn2ccnc2)cc1Cl | – | > 12.5 µg/mL | –
3 | CCCCCCNC(=O)Cn1ccnc1 | > 12.5 µg/mL | 25 µg/mL (≈ 119 µM) | –
4 | CCOC(=O)CCn1ccnc1 | > 12.5 µg/mL | – | –
5 | c1cn(CCCCCn2ccnc2)cn1 | > 12.5 µg/mL | > 12.5 µg/mL | –
6 | CCOC(=O)Cn1ccnc1 | > 6.25 µg/mL | > 12.5 µg/mL | –
7 | C=CCc1cnc(CCC)n1CCCn1ccnc1CCC | 25 µg/mL (≈ 83.2 µM) | > 12.5 µg/mL | –
8 | c1cn(CCCn2ccnc2)cn1 | > 12.5 µg/mL | > 12.5 µg/mL | –
9 | CCCc1nccn1C(CC(=O)OCC)C1O[C@H]2OC(C)(C)O[C@H]2[C@@H]1OC (stereo not given in full) | 25 µg/mL (≈ 65.4 µM) | 25 µg/mL (≈ 65.4 µM) | –
10 | CCCCCCCNC(=O)Cn1ccnc1 | > 12.5 µg/mL | > 12.5 µg/mL | –
11 | CCCCNC(=O)Cn1ccnc1 | > 12.5 µg/mL | > 12.5 µg/mL | –
12 | OCCn1ccnc1 | > 12.5 µg/mL | > 12.5 µg/mL | –
13 | CCOC(=O)CC(C1O[C@H]2OC(C)(C)O[C@H]2[C@@H]1OC)n1ccnc1 (stereo not given in full) | 25 µg/mL (≈ 73.4 µM) | 25 µg/mL (≈ 73.4 µM) | –
14 | c1ccc(CNCCn2ccnc2)cc1 | 12.5 µg/mL (≈ 62.1 µM) | 12.5 µg/mL (≈ 62.1 µM) | –
15 | CCOC(=O)CC(C1O[C@H]2OC(C)(C)O[C@H]2[C@@H]1OCc1ccccc1)n1ccnc1 (stereo not given in full) | 50 µg/mL (≈ 120 µM) | 50 µg/mL (≈ 120 µM) | –
16 | CCCc1nccn1CCCn1ccnc1CCC | – | > 12.5 µg/mL | 6.25 µg/mL (≈ 24 µM)
17 | O=C(Cn1ccnc1)NCc1ccccc1 | > 12.5 µg/mL | > 12.5 µg/mL | –
18 | CCCc1nccn1C(CC(=O)OCC)C1O[C@H]2OC(C)(C)O[C@H]2[C@@H]1OCc1ccccc1 (stereo not given in full) | 50 µg/mL (≈ 109 µM) | 50 µg/mL (≈ 109 µM) | –
19 | Clc1ccc(Cn2cnc3ccccc32)cc1Cl | > 12.5 µg/mL | > 12.5 µg/mL | –
20 | CC[C@@H](CO)NCCN[C@@H](CC)CO [ETHAMBUTOL] | 1.5 µg/mL (≈ 7.34 µM) | 1.5 µg/mL (≈ 7.34 µM) | –
21 | NNC(=O)c1ccncc1 [ISONIAZID] | 0.65 µg/mL (≈ 4.74 µM) | 0.65 µg/mL (≈ 4.74 µM) | –
